Measurements published in ChEMBL document CHEMBL3351898, “4-Aminoquinoline-pyrimidine hybrids: synthesis, antimalarial activity, heme binding and docking studies” (Eur J Med Chem, 2015).
Calls of active or inactive are those of the source. No cut-off for these calls is given here.

What was measured:
[1] = Selectivity index, ratio of IC50 for African green monkey Vero cells to IC50 for chloroquine-resistant Plasmodium falciparum W2; format: toxicity, cell-based; details: read-out: Ratio IC50
In short: (§1)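 Vero cells seeded at 25,000 cells/well and grown 24 h, then exposed to a range of compound concentrations for 48 h. Viability measured by Neutral Red uptake; IC50 from dose-response curves. SI calculated as Vero IC50 divided by antiplasmodial IC50 for the named strain.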

Vero [2] = assay: Cytotoxicity against African green monkey Vero cells after 72 hrs by neutral red assay; format: cell-based, Chlorocebus sabaeus; details: in the assay text read “after 48 hrs” for “after 72 hrs”
In short: (§2)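 Vero cells (monkey kidney […]) were seeded at 25,000 cells/well and incubated 24 h, then exposed to a range of compound concentrations for 48 h. Viable cells were counted by Neutral Red assay, and IC50 was obtained from dose-response curves.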

[3] = Resistance index, ratio of IC50 for chloroquine-resistant Plasmodium falciparum W2 to IC50 for chloroquine-sensitive Plasmodium falciparum D6; format: functional
Plasmodium falciparum [4] = assay: Antimalarial activity against chloroquine-sensitive Plasmodium falciparum D6 assessed as inhibition of parasite growth after 72 hrs by parasite LDH release assay; format: functional, organism-based; details: D6, 72 h
In short: (§3)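 Asexual P. falciparum cultures at 2% parasitemia and 2% hematocrit in RPMI 1640 with 10% human serum and amikacin were added to serially diluted compound. Plates were incubated 72 h at 37 °C under 90% N2/5% O2/5% CO2. Growth was read by pLDH: Malstat reagent 30 min at room temperature, then NBT/PES 1 h in the dark. IC50 taken from dose-response curves; chloroquine and pyrimethamine controls.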

[5] = Selectivity index, ratio of IC50 for African green monkey Vero cells to IC50 for chloroquine-sensitive Plasmodium falciparum D6; format: toxicity, cell-based; details: read-out: Ratio IC50; in short: as §1
Vero [6] = assay: Cytotoxicity against African green monkey Vero cells up to 20 uM after 72 hrs by neutral red assay; format: cell-based; details: chlorocebus sabaeus, 48 h, in the assay text read “48 hrs” for “72 hrs”; in short: as §2
Plasmodium falciparum [7] = assay: Antimalarial activity against chloroquine-resistant Plasmodium falciparum W2 assessed as inhibition of parasite growth after 72 hrs by parasite LDH release assay; format: functional, organism-based; details: W2, 72 h; in short: as §3
Plasmodium berghei [8] = assay: Antimalarial activity against Plasmodium berghei infected in mouse assessed as reduction in parasitemia at 100 mg/kg/day, po dosed on days 0, 1 and 2 post infection measured on day 7; format: functional; details: 168 h
In short: (§4)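 P. berghei-infected mice were given the compound orally at 11.1, 33.3 or 100 mg/kg × 3 days. Vehicle and chloroquine groups were included. Parasitemia was read on days 5 and 7, and % suppression was calculated with mean parasitemia in the vehicle control taken as 100%. Mean survival time was also recorded.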

Plasmodium berghei [9] = assay: Antimalarial activity against Plasmodium berghei infected in mouse assessed as mean survival time at 100 mg/kg/day, po dosed on days 0, 1 and 2 post infection; format: functional
In short: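 P. berghei-infected mice dosed orally with test agent at 11.1, 33.3 or 100 mg/kg, once daily for 3 days; vehicle and chloroquine controls. Mean survival time recorded; parasitemia on days 5 and 7 expressed as % suppression, taking mean vehicle-control parasitemia as 100%.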

Plasmodium berghei [10] = assay: Antimalarial activity against Plasmodium berghei infected in mouse assessed as reduction in parasitemia at 100 mg/kg/day, po dosed on days 0, 1 and 2 post infection measured on day 5; format: functional; details: 120 h; in short: as §4
Plasmodium falciparum [11] = assay: Antimalarial activity against chloroquine-resistant Plasmodium falciparum W2 assessed as inhibition of parasite growth up to 19 uM after 72 hrs by parasite LDH release assay; format: functional, organism-based; in short: as §3
Heme [12] = assay: Binding affinity to monomeric heme (unknown origin) assessed as binding constant at pH 5.6
In short: (§5)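 Hematin in 40% DMSO (monomeric heme, Soret band 402 nm) was titrated with compound in 0.02 M HEPES pH 7.4 or 0.02 M MES pH 5.6. Association constants (log K) were calculated from the titration data, and stoichiometry was taken from a Job's plot of absorbance at 402 nm against compound mole fraction.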

Heme [13] = assay: Binding affinity to heme (unknown origin) assessed as reduction in Fe(3+) intensity at pH 7.4
Heme [14] = assay: Binding affinity to heme (unknown origin) assessed as reduction in Fe(3+) intensity
Heme [15] = assay: Binding affinity to heme (unknown origin) assessed as reduction in Fe(3+) intensity at pH 5.6
mu-oxodimeric heme = assay: Binding affinity to mu-oxo-heme (unknown origin) assessed as binding constant at pH 5.8
In short: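 μ-Oxo-dimeric heme in 20 mM phosphate buffer pH 5.8 was titrated with compound, following the decrease in absorbance at 362 nm. The log K was derived from the titration, and stoichiometry came from a Job's plot.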

Heme [16] = assay: Binding affinity to monomeric heme (unknown origin) assessed as binding constant at pH 7.4; in short: as §5
[17] = Chlorocebus sabaeus, Vero, 48 h, read-out: IC50

Structure (SMILES) | selectivity ratio [1] | Ratio IC50 [3] | IC50 (Plasmodium falciparum [4]) | selectivity ratio [5] | IC50 (Plasmodium falciparum [7]) | IC50 (Vero [2]; [17]) | further results
Clc1ccc2c(NCCNc3nccc(Nc4ccc(Br)cc4)n3)ccnc2c1 | > 147 | 3.67 | 0.037 µM | > 541 | 0.136 µM |  | IC50 (Vero [2]; vero): Not Active; Activity (Vero [6]): Non-toxic
Clc1ccc2c(NCCCCNc3nccc(Nc4ccc(Br)cc4)n3)ccnc2c1 | 159 | 1.34 | 0.047 µM | 214 | 0.063 µM | 10 µM | 
COc1ccc(Nc2ccnc(NCCNc3ccnc4cc(Cl)ccc34)n2)cc1 | > 83 | 6.03 | 0.04 µM | > 500 | 0.241 µM |  | IC50 (Vero [2]; vero): Not Active; Activity (Vero [6]): Non-toxic
Clc1ccc2c(NCCCNc3nccc(Nc4ccccc4)n3)ccnc2c1 | 89.2 | 7.57 | 0.019 µM | 676 | 0.144 µM | 12.8 µM | 
CCN(CC)CCCC(C)Nc1ccnc2cc(Cl)ccc12 (configuration not stated) [CHLOROQUINE] |  |  |  |  |  |  | IC50 (Vero [2]; vero): Not Active; inhibition in vivo at 100 mg/kg/day (Plasmodium berghei [8]): 100%; MST (Plasmodium berghei [9]): 26.2 days; inhibition in vivo at 100 mg/kg/day (Plasmodium berghei [10]): 100%; Activity (Vero [6]): Non-toxic
CCc1nc(N)nc(N)c1-c1ccc(Cl)cc1 |  |  |  |  |  |  | growth inhibition (GI) (Plasmodium falciparum [11]): inactive
Clc1ccc(Nc2ccnc(NCCNc3ccnc4cc(Cl)ccc34)n2)cc1 | 342 | 0.978 | 0.047 µM | 335 | 0.046 µM | 15.8 µM | log K (Heme [12]): 5.51; Activity (Heme [13]): Active; Activity (Heme [14]): Active; Activity (Heme [15]): Active; log K (mu-oxodimeric heme): 5.12; log K (Heme [16]): 5.04
COc1cc(Nc2ccnc(NCCCNc3ccnc4cc(Cl)ccc34)n2)cc(OC)c1 | 121 | 2.81 | 0.038 µM | 340 | 0.107 µM | 12.9 µM | 
Clc1ccc2c(NCCCCNc3nccc(Nc4ccccc4)n3)ccnc2c1 | 35.5 | 9.15 | 0.044 µM | 326 | 0.403 µM | 14.3 µM | 
Clc1ccc2c(NCCCNc3nccc(Nc4ccc(Br)cc4)n3)ccnc2c1 | 237 | 0.95 | 0.049 µM | 228 | 0.047 µM | 11.2 µM | 
Cc1ccc(Nc2ccnc(NCCCCNc3ccnc4cc(Cl)ccc34)n2)cc1 | 37.2 | 3.75 | 0.138 µM | 140 | 0.518 µM | 19.3 µM | 
Cc1ccc(Nc2ccnc(NCCNc3ccnc4cc(Cl)ccc34)n2)cc1 | 95.1 | 1.41 | 0.101 µM | 135 | 0.143 µM | 13.6 µM | 
COc1cc(Nc2ccnc(NCCCCNc3ccnc4cc(Cl)ccc34)n2)cc(OC)c1 | 104 | 2.72 | 0.044 µM | 285 | 0.12 µM | 12.5 µM | 
Fc1ccc(Nc2ccnc(NCCNc3ccnc4cc(Cl)ccc34)n2)cc1 | > 2 | 1.65 | 6.02 µM | > 3.32 | 9.99 µM |  | IC50 (Vero [2]; vero): Not Active; Activity (Vero [6]): Non-toxic
Clc1ccc2c(NCCNc3nccc(Nc4ccccc4)n3)ccnc2c1 | > 13.1 | 1.05 | 1.51 µM | > 13.2 | 1.53 µM |  | IC50 (Vero [2]; vero): Not Active; Activity (Vero [6]): Non-toxic
Fc1ccc(Nc2ccnc(NCCCNc3ccnc4cc(Cl)ccc34)n2)cc1 | 146 | 3.35 | 0.028 µM | 490 | 0.094 µM | 13.7 µM | 
Clc1ccc(Nc2ccnc(NCCCNc3ccnc4cc(Cl)ccc34)n2)cc1 | 30.2 | 9.46 | 0.047 µM | 286 | 0.445 µM | 13.4 µM | 
COc1ccc(Nc2ccnc(NCCCNc3ccnc4cc(Cl)ccc34)n2)cc1 | 165 | 2.02 | 0.04 µM | 333 | 0.081 µM | 13.3 µM | 
Fc1ccc(Nc2ccnc(NCCCCNc3ccnc4cc(Cl)ccc34)n2)cc1 | > 3.43 | 1.82 | 3.2 µM | > 6.25 | 5.83 µM |  | IC50 (Vero [2]; vero): Not Active; Activity (Vero [6]): Non-toxic
Clc1ccc(Nc2ccnc(NCCCCNc3ccnc4cc(Cl)ccc34)n2)cc1 | 212 | 1.18 | 0.044 µM | 251 | 0.052 µM | 11 µM | 
COc1ccc(Nc2ccnc(NCCCCNc3ccnc4cc(Cl)ccc34)n2)cc1 | 166 | 1.34 | 0.05 µM | 223 | 0.067 µM | 11.1 µM | 
Cc1ccc(Nc2ccnc(NCCCNc3ccnc4cc(Cl)ccc34)n2)cc1 | 53.4 | 2.26 | 0.153 µM | 121 | 0.346 µM | 18.5 µM | 
